Measurements of several laboratories.
Compare with care: the assays were run in different laboratories.
Target: Bone morphogenetic protein receptor type-1A (BMPR1A, Homo sapiens, UniProt P36894)

| Compound | read-out | method | tested at | remaining binding |
| --- | --- | --- | --- | --- |
| N[C@@H]1CCN(c2nccc(-c3cnn4ncccc34)n2)C1 | binding |  | 1 µM | 100% |
| c1ccc(N2CCN(Cc3nc4ccccc4[nH]3)CC2)nc1 | binding | competition with immobilised ligand | 1 µM | 86% |
| COc1cnc(Nc2cccc(S(N)(=O)=O)c2)nc1N1CCN(c2ccccc2)C(=O)C1 | binding | competition with immobilised ligand | 1 µM | 67% |
| C[C@@]1(Cc2ccc(C#N)cc2)C(=O)N(c2cc(Cl)cc(Cl)c2)c2ncc(C(=O)NC3(c4nc(C5CCC5)no4)CC3)n21 | binding | competition with immobilised ligand | 1 µM | 100% |
| O=C(NCCCN1CCOCC1)c1ccc(Nc2ncc(Cl)c(-c3ccc(Cl)s3)n2)cc1 | binding | competition with immobilised ligand | 1 µM | 86% |
| O=C(O)[C@H]1[C@H](Cn2nnc3ccccc3c2=O)CC[C@@H]1C(=O)c1ccc(OCCC2CCOCC2)cc1 | binding | competition with immobilised ligand | 1 µM | 61% |
| COc1ncc2cc3ccccc3nc2c1C#N | binding | competition with immobilised ligand | 5 µM | 94% |
| Cc1cnn2ncc(-c3ccnc(N(C)C)n3)c2c1 | binding |  | 1 µM | 100% |
| CN(c1ccnc(CNc2nc(Nc3ccc4c(c3)CC(=O)N4)ncc2C(F)(F)F)n1)S(C)(=O)=O | binding | competition with immobilised ligand | 1 µM | 89% |
| C[C@H]1CCN(c2nccc(-c3cnn4ncccc34)n2)C1 | binding |  | 1 µM | 68% |
| O=C(NCCCN1CCOCC1)c1ccc(Nc2nccc(-c3cc4ccccc4s3)n2)cc1 | binding | competition with immobilised ligand | 1 µM | 78% |
| FC(F)(F)Oc1cccc(-c2cnc3ccc(-c4ccncc4)nn23)c1 | cell-free assay | competition with immobilised ligand | 5 µM | 81% |
| CN(C)c1nccc(-c2cnc3ncccn23)n1 | binding |  | 1 µM | 100% |
| COc1cccc(CNC(=O)c2nc3scc(COCc4ccc(C(=O)O)cc4)c3c(=O)[nH]2)c1 | cell-free assay | competition with immobilised ligand | 1 µM | 100% |
| CN(C)c1nccc(-c2cnn3ncccc23)n1 | binding |  | 1 µM | 81% |
| O=C(c1ccc(Nc2ncc(Cl)c(-c3ccc(Cl)s3)n2)cc1)N1CCC(N2CCCC2)CC1 | binding | competition with immobilised ligand | 1 µM | 59% |
| C[C@@H](c1ccc(-n2cnc3c(N)ncnc32)cc1)N1CCc2nn(C)c(Cc3ccccc3)c2C1=O | binding | competition with immobilised ligand | 0.1 µM | 100% |
| CCN1CCN(Cc2ccc(C(=O)Nc3ccc(C)c(Oc4ccc5c(c4)CC(=O)N5)c3)cc2C(F)(F)F)CC1 | binding | competition with immobilised ligand | 1 µM | 100% |
| CC1=C(C#N)[C@@H](c2ccc3[nH]nc(C)c3c2)C(C#N)=C(c2ccc(Cl)cc2)N1 | binding | competition with immobilised ligand | 1 µM | 98.6% |
| O=C(Nc1c[nH]nc1C(=O)NC1CCNCC1)c1cc(F)cc(F)c1 | binding | competition with immobilised ligand | 1 µM | 89% |
